Experimental data from the EternaBench riboswitch data.

Test system: MS2 coat protein
Test: apparent Kd, MS2 coat protein; higher = weaker binding; RNA-MaP array; FMN 200 µM where present
How it was run: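 Stalled E. coli RNA polymerase transcribed each design on Illumina sequencing-chip clusters. The clusters were titrated with SNAP-549-labelled MS2 coat protein, starting at 0.7 or 1.5 nM and doubling up to 3 µM, first without ligand and then with constant ligand, in 100 mM Tris-HCl pH 7.5, 80 mM KCl, 4 mM MgCl2, BSA, DTT, yeast tRNA and Tween-20. Green signal was normalised to red-channel RNA signal and to the control-cluster median Fmax. The apparent Kd is the median of filtered binding-curve fits made for each cluster.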

[1] = designed as: OFF switch for flavin mononucleotide, no ligand
[2] = ligand present: flavin mononucleotide, designed as: OFF switch for flavin mononucleotide
[3] = designed as: ON switch for flavin mononucleotide, no ligand
[4] = ligand present: flavin mononucleotide, designed as: ON switch for flavin mononucleotide

| Sequence | apparent Kd [1] | apparent Kd [2] | apparent Kd [3] | apparent Kd [4] |
| --- | --- | --- | --- | --- |
| CUCUUGUGAGGAUAUCAGUAGUAAAAAAAUAAAAUUACUACUGAGAAGGCACAUGAGGAUCACCCAUGUACCUU | 22.9 nM | 22.7 nM | – | – |
| CUCUUGUUAGGAUAUCAAACCGGCAGCGGAGCCGCCGGAAGUGAGAAGGGACAUGAGGAUCACCCAUGUAAGAA | 81.6 nM | 256 nM | – | – |
| CUGAAGUCAGGAUAUCGUUAAUUUAGUUGUUUGUAUUAGUUCGAGAAGGGACAUGAGGAUCACCCAUGUAAGUC | 33.9 nM | 45.9 nM | – | – |
| CUGACGAUGUAAGGAUAUGCUGAGGAUAACUCAGCAGAAGGUACAUGAGGAUCACCCAUGUAACGUCAGAAUAAUAAUAAUAAU | 12.6 nM | 23.1 nM | – | – |
| CUGAUGUUAGGAUAUCAGGCGCCCGCCACUAGCAGGGCGCAUGAGAAGGGACAUGAGGAUCACCCAUGUAGUAA | 31.6 nM | 54.5 nM | – | – |
| CUGCCUUAUGUAGGAUAUGCAUAGCGUUGCUAUGCAGAAGGACAUGAGGAUCACCCAUGUAUGUUAUCAAUACAUAUCUGGCAG | 16.9 nM | 53.2 nM | – | – |
| CUGCUAAUAGGAUAUGCUAGGGAGGCUUCACGUUAGCAGGAACAUGAGGAUCACCCAUGUAGAAGGAUUGUAGA | 30.2 nM | 21.2 nM | – | – |
| CUGGGUAAAAUGGGAGGUAGCUGGCAGGAUAUGACAUGAGGAUCACCCAUGUGGAGAUCUUGGGAUCAGAAGGGCCUGUGACCU | 205 nM | 119 nM | – | – |
| CUGGGUUAGGAGAAGGGCUAGAGUGUGAUAUAUUUGCCCGCGAGCACAUGAGGAUCACCCAUGUAGCAGGAUAUCCAAACCGGU | 7.33 nM | 19.5 nM | – | – |
| CUGGUCUAUGUAGGAUAUGGUGUAUAUGUAUUACCAGAAGGACAUGAGGAUCACCCAUGUGUCGUGGUAUGAGUAGGUGAUGUU | 47.2 nM | 146 nM | – | – |
| CUGGUUGUCGAGGAUAUGCACCAGCUCGCUGACGCAGAAGGCGACACAUGAGGAUCACCCAUGUCGGUUCGCGU | 21.9 nM | 32.9 nM | – | – |
| CUGUAGUCAGGAUAUACAUGAGGAUCACCCAUGUAAAAUUUUAAUUUAAUUUGAAGGUGUAGAAGGGACCAGUU | 34.3 nM | 32.9 nM | – | – |
| CUGUGACGGUGCGCAAGUGGACGUAGAAGGGUCACAUGAGGAUCACCCAUGUGGGCCUGCGAGUGACAGGAUAUACGUUCGUGC | 15 nM | 57 nM | – | – |
| CUGUGACGGUGCGCAAGUGGACGUAGAAGGGUCACAUGAGGAUCACCCAUGUGGGCCUGCUAGUGACAGGAUAUACGUUCGUGC | – | 65.2 nM | – | – |
| CUGUUCGGUGUAGGAUAUGCAUAUUCCCAUUAUGCAGAAGGACAUGAGGAUCACCCAUGUAUGUUAUUAUCAUGUGUUACAUGC | 38.2 nM | 90.2 nM | – | – |
| CUGUUUAAAGUGAGGAUAUGAACCUAGAACCAGGAUUAGAAGGCACAUGAGGAUCACCCAUGUGGUUGGUUGGG | 16.6 nM | 16.7 nM | – | – |
| CUUCAGUCAGGAUAUGUUAAUCUCACCACUCGGCGAGCCGGACAGAAGGGACAUGAGGAUCACCCAUGUUAAAA | 39.1 nM | 23.4 nM | – | – |
| CUUCAGUGAGGAUAUACAUAACGGGACGUUAAUAUCGUUAGGUAGAAGGCACAUGAGGAUCACCCAUGUUUAAA | 92 nM | 66 nM | – | – |
| CUUCUCAGAGUCAGGAUAUAGUCGAAAGGGCUAGACUAGAAGGGACAUGAGGAUCACCCAUGUAAAAUAUCAAA | 19.2 nM | 29.8 nM | – | – |
| CUUCUGUGAGGAUAUGUUAGCUCCCAGAAUGUCGCUGGGAGACAGAAGGCACAUGAGGAUCACCCAUGUGGGCG | 35.2 nM | 175 nM | – | – |
| CUUGUACAUGAGGAUCACCCAUGUUAGGAUAUCUCGCCGUCGGCUUGCCGACGGUAUUAGAGAAGGGACUUGGG | 56 nM | 33 nM | – | – |
| CUUGUGUUAGGAUAUGCGCCCUGAAGAAGCAGGGCCAGAGAGCAGAAGGAACAUGAGGAUCACCCAUGUGUGAC | 60.3 nM | 51.2 nM | – | – |

| Sequence | apparent Kd [1] | apparent Kd [2] | apparent Kd [3] | apparent Kd [4] |
| --- | --- | --- | --- | --- |
| CUUGUGUUAGGAUAUGCGCCCUGCAAAAGCAGAGCCAGAGAGCAGAAGGAACAUGAGGAUCACCCAUGUGUGAC | 67.5 nM | 61.3 nM | – | – |
| CUUGUGUUAGGAUAUGCGUUUCCGGUACGUCACCGGAUCUGGCAGAAGGGACAUGAGGAUCACCCAUGUUUGGC | 46.6 nM | 30.3 nM | – | – |
| CUUGUGUUAGGAUAUGCGUUUCCGGUGCGUCACUGGAUCUGGCAGAAGGGACAUGAGGAUCACCCAUGUUUGGC | 38.7 nM | 31 nM | – | – |
| CUUGUUUAUGUAGGAUAUGCCUGGCGUGCCUUUGCAGAAGGACAUGAGGAUCACCCAUGUAACAUGAGGCUCCACCUUGUCGCC | 143 nM | 141 nM | – | – |
| CUUUAGUGAGGAUAUGUGGCUUCGAUCGUGAGAUCGAGGCUACAGAAGGCACAUGAGGAUCACCCAUGUUCCUG | 15.7 nM | 48.5 nM | – | – |
| CUUUCAUUUUAGGAUAUCGAGUUGGCGAUAGCUCGAGAAGGGAAUACAUGAGGAUCACCCAUGUCGGGUCACGU | 177 nM | 173 nM | – | – |
| CUUUCGUGAGGAUAUCAGUAGUAAAAAUAUAAAAUUACUACUGAGAAGGCACAUGAGGAUCACCCAUGUUCCUC | 26 nM | 150 nM | – | – |
| CUUUCGUGAGGAUAUCAGUAGUAAAUAAAUAAAAUUACUACUGAGAAGGCACAUGAGGAUCACCCAUGUUCCUC | 23.6 nM | 144 nM | – | – |
| CUUUCGUGAGGAUAUCAGUAGUAAUAAUAUAAAAUUACUACUGAGAAGGCACAUGAGGAUCACCCAUGUUCCUC | 24.5 nM | 114 nM | – | – |
| CUUUUAUAAUAGAAGGUAGACUUUAAGUGGAUCACCCAUGUGUUGGUACUAAGGAUAUGUAGUAACAUGAGGAUCACCCAUGUU | – | – | 20.5 nM | 16.9 nM |
| CUUUUGUGAGGAUAUUAGUAGUAAACAAACAAAAUUAUUACUGAGAAGGCACAUGAGGAUCACCCAUGUUCCUC | 39.7 nM | 637 nM | – | – |
| CUUUUGUGAGGAUAUUCGUAGUAGGGUCAUGGCACUAUUACGGAGAAGGCACAUGAGGAUCACCCAUGUACCUU | 15.1 nM | 26.4 nM | – | – |
| CUUUUGUGAGGAUAUUCGUAGUAGGGUCAUGGCACUAUUAUGGAGAAGGCACAUGAGGAUCACCCAUGUACCUU | 16.6 nM | 29.3 nM | – | – |
| CUUUUGUGAGGAUAUUGGUAGUAAAUGAAUAAAAUUAUUACCGAGAAGGCACAUGAGGAUCACCCAUGUUCCUC | 47.7 nM | 491 nM | – | – |
| CUUUUUUGAGGAUAUUAGUAGUAAAUAAAUAAAAUUACUACUGAGAAGGCACAUGAGGAUCACCCAUGUUCCUC | 16.3 nM | 26.9 nM | – | – |
| GAAAAACAUGAGGAUCACCCAUGUAAGGAUAUGCUGAAAAAACACUGGAAACAGUGCAGCAGAAGGUACAAAAG | 65.1 nM | 103 nM | – | – |
| GAACAUGAGGAUCACCCAUGUUCUCCAGAAGGCCGUACAUUUAAAAGUGGAUGGAUUAGUAUUGCGGAGGAUAUGGAGGUGCAA | – | – | 102 nM | 61.1 nM |
| GAACCACAUGAGGAUCACCCAUGUCUAAGAAAUUAAGGAUAUGCACAAAAGGAAAUAACUGCAGAAGGUAAACGAA | – | – | 33.4 nM | 27.4 nM |
| GAACGUAAAGAGAAGGGCUACUGGUUGAAACCUGCGGCCUCUGGAACAUGAGGAUCACCCAUGUAGCAGGAUAUCUUUGCAUUA | 146 nM | 18.9 nM | – | – |
| GAAGCACAUGAGGAUCACCCAUGUAAGGAUAUAUUUCUGGUCCGGCCGGACCAGUACCGUAGAAGGUAUGUAAA | 13.5 nM | 13.9 nM | – | – |
| GAAGCACGCAUUAACAUGAGGAUCACCCAUGUCAAAAGACGUGAGGAUAUGGAUCUGAAGAAGAUCCAGAAGGCACUGUGCUAA | – | – | 7.39 nM | 5.59 nM |
